What was measured:
PANC-1 [1] = assay: Antiproliferative activity against human PANC-1 cells assessed as cell growth inhibition at 100 uM by MTT assay relative to control; type: functional; conditions: read-out: GI
In short: (§1)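 Five human lines (MCF-7, HeLa, A549, PC-3, Panc-1) exposed to a single 100 μM concentration. Viability read by MTT. Results expressed as […] versus untreated control cells.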

PC-3 = assay: Antiproliferative activity against human PC-3 cells assessed as cell growth inhibition at 100 uM by MTT assay relative to control; type: functional; conditions: read-out: GI; in short: as §1
K562 = assay: Antiproliferative activity against human K562 cells assessed as cell growth inhibition by MTT assay; type: functional, cell-based
MCF7 [2] = assay: Antiproliferative activity against human MCF7 cells assessed as cell growth inhibition at 100 uM by MTT assay relative to control; type: functional; conditions: read-out: GI; in short: as §1
MCF7 [3] = assay: Antiproliferative activity against human MCF7 cells assessed as cell growth inhibition by MTT assay; type: functional, cell-based
In short: (§2)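 MTT antiproliferation readout. […] Mean ± SD from three independent experiments.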

PANC-1 [4] = assay: Antiproliferative activity against human PANC-1 cells assessed as cell growth inhibition by MTT assay; type: functional, cell-based; in short: as §2
Tubulin (Homo sapiens) = Tubulin (Homo sapiens) (UniProt P68371+Q9H4B7+P0DPH7+P68366+Q13509+Q71U36+P04350+Q3ZCM7+P07437+P68363+Q9BQE3+Q6PEY2+Q13885+Q9BVA1+Q9BUF5); assay: Inhibition of tubulin (unknown origin) polymerization at 10 uM measured every 1 min over 20 mins by fluorescence assay relative to control; type: protein-complex assay
In short: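 Tubulin in reaction buffer incubated at 37 °C with test agent at final 10 μM; control 1% DMSO. Polymerization followed at 340 nm, read every minute over 20 min. Run three times.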

HeLa [5] = assay: Antiproliferative activity against human HeLa cells assessed as cell growth inhibition at 100 uM by MTT assay relative to control; type: functional; conditions: read-out: GI; in short: as §1
A549 = assay: Antiproliferative activity against human A549 cells assessed as cell growth inhibition at 100 uM by MTT assay relative to control; type: functional; conditions: read-out: GI; in short: as §1
Tubulin = assay: Inhibition of tubulin (unknown origin) polymerization measured every 1 min over 20 mins by fluorescence assay; type: protein-complex assay, Homo sapiens
In short: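 Tubulin polymerization at 37 °C in reaction buffer, followed at 340 nm each minute over 20 min; 1% DMSO control. IC50 given as mean of three independent experiments done in quadruplicate.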

HeLa [6] = assay: Antiproliferative activity against human HeLa cells assessed as cell growth inhibition by MTT assay; type: functional, cell-based; in short: as §2

IC50 (K562): 66 µM
IC50 (MCF7 [3]): 40.6 µM
IC50 (PANC-1 [4]): 59.8 µM
inhibition (Tubulin (Homo sapiens)): 52%
IC50 (Tubulin): 9.4 µM
IC50 (HeLa [6]): 52.2 µM
SMILES: COc1ccc(C(=O)Cn2nc(-c3cc(OC)c(OC)c(OC)c3)nc2N)cc1
inhibition of growth at 100 µM (PANC-1 [1]): 57%
inhibition of growth at 100 µM (PC-3): 31%
inhibition of growth at 100 µM (MCF7 [2]): 73%
inhibition of growth at 100 µM (HeLa [5]): 76%
inhibition of growth at 100 µM (A549): 21%

Source: ChEMBL document CHEMBL4732238, “Synthesis, biological evaluation, and structure-activity relationships of new tubulin polymerization inhibitors based on 5-amino-1,2,4-triazole scaffold” (Bioorg Med Chem Lett, 2021)
